# Screening data as filed in PubChem BioAssay.
# In the library only some 1.8% were active in any assay of this set; here they are far more common.
# C2C12 statin: suppressors of statin myotoxicity in C2C12 myotubes, primary screen, cell-based, single point, plate reader | rescue of ATP level, % at 7.49 µM | actives 0.78% (n = 330,000) | C2C12 myotubes + simvastatin, ATP luminescence, 48 h; scaled: DMSO 0, geranylgeraniol control 100;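 active = mean ATP rescue above about 67%, or every replicate alone reaching that limit, limit read from the data, passing the limit was not always enough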;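 also: myotubes were challenged with 10 µM simvastatin during compound exposure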
# Cneo AK release: Cryptococcus neoformans cell lysis inducers, primary screen, AK release luminescence, single concentration | AID 651654, 2012 | C. neoformans lysis, adenylate kinase release luminescence, 4 h; normalised: neutral wells 0, clomiphene wells 100 | lysis activity, % at 15 µM | actives 0.2% (n = 360,000);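 active = mean lysis activity across replicates of at least 80%, whatever share of replicates individually reach that level; inactive = mean lysis activity below 80%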
#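 Assay system: C. neoformans cells. Amount: yeast cell density of 5 × 10^6 cells/mL. Technique: AK luminescence. Buffer or medium: YPD. Times: static 4 h at 37 °C with compound, 1 h detection. Dosing: single-point compound dose. Read-out: lysis from increased AK signal.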
# Efflux pump inh: inhibitors of Candida efflux pumps in yeast, primary screen, S. cerevisiae, Nile Red, multiplex; S. cerevisiae Candida pump triplex; inhibition, % at 10 µM; actives 0.44% (n = 330,000); AID 485275, 2010;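 active = plate passing quality check with inhibition over a set limit, or well fluorescence over plate mean plus 4 SD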;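 also: Nile Red retained in pooled yeast measured as flow cytometry median fluorescence; 0% = buffer negative control and 100% = Enniatin B positive control; higher means more Nile Red kept so more efflux inhibition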
# Mot1-301 SUMO: yeast Mot1-301 growth rescue at high temperature, primary screen, SUMOylation pathway inhibitor project, S. cerevisiae, ATP luminescence, 38.5C. S. cerevisiae Mot1-301 growth rescue; percent above DMSO median, 100 means doubled. growth rescue, % at 18.8 µM. actives 1% (n = 320,000). AID 2716, 2010;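 active = every valid replicate shows activation above 250% relative to neutral control wells; inactive = the rest, any valid replicate at or below 250%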;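 also: OY570 slx delta 5 strain wells were the positive control but not used for scaling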
# An asterisk follows results filed as active; ? = inconclusive; · = not tested or not shown; + = active, no number; ! = not confirmed by another sample.
SMILES,C2C12 statin,Cneo AK release,Efflux pump inh,Mot1-301 SUMO
COc1ccc(-c2noc(CCC(=O)N3CCN(c4ccccc4OC)CC3)n2)cc1,10,-2,0,·
COC(=O)CCC(=O)OC1(C)C(=O)C2=CN(Cc3ccccc3)C(c3ccc(OC)cc3)=CC2=C(Br)C1=O (centres undefined),12,-3,0,16
CO[C@H]1CN(C)C(=O)c2cc(NC(=O)C3CC3)ccc2OC[C@@H](C)N(C(=O)c2ccccc2F)C[C@@H]1C,-14,-7,·,·
CCCN(CCC)C(=O)Cn1c(=O)n(CCCCC(=O)NCc2ccco2)c(=O)c2ccccc21,·,-2,0,294*
N#Cc1ccc(NC(=O)CSc2n[nH]c(=O)n2C2CC2)cc1,1,0,0,-15
O=C(O)C[C@H]1CC[C@@H](NC(=O)Nc2cc(F)ccc2F)[C@H](CO)O1,-2,4,·,·
Cc1c(NC(=O)C(C#N)=C2CCCCC2)c(=O)n(-c2ccccc2)n1C,106*,0,0,-12
CCCCCN(C(=O)CCC(=O)OC(C)C(=O)Nc1cccc(C#N)c1)c1c(N)n(CCCC)c(=O)[nH]c1=O (centres undefined),-12,4,0,303*
COc1ccc(OC)c(S(=O)(=O)Nc2cccc(O)c2)c1,-1,-3,0,2
CC=Cc1ccc2n(c1=O)C[C@@H]1[C@@H](CO)[C@H](C(=O)N3CCCCC3)N(Cc3ccccn3)[C@H]21 (mixture of isomers),-3,-4,·,·
O=C(NCc1ccccc1)Oc1cccc(Cl)c1,106*,1,0,908
CC(C)(C)C(=O)/C(=C\c1ccc([N+](=O)[O-])cc1)n1cncn1,·,·,0,330*
CCc1nnc(NC(=O)CSc2nnc(-c3ccc(NS(=O)(=O)c4ccccc4)cc3)o2)s1,108*,1,0,-5
Cc1csc(CNc2ncnc3ccc(-c4cccnc4)cc23)c1,-34,-1,0,-7
C[C@@H]1CCCCO[C@@H](CN(C)C(=O)Nc2ccc3c(c2)OCO3)[C@@H](C)CN([C@H](C)CO)C(=O)c2cc(NC(=O)Nc3cccc4ccccc34)ccc2O1,0,105*,·,·
C[C@@H]1CN([C@H](C)CO)C(=O)c2cc(C3=CCCCC3)cnc2O[C@H]1CN(C)C(=O)c1ccc2c(c1)OCO2,32,-1,·,·
COc1cccc(OCCCCCCN2CCOCC2)c1,112*,0,0,218
Cc1ccnc2nc(C(=O)OCC(=O)c3ccccc3)nn12,112*,-1,0,-13
COc1ccc(NC(=O)Nc2ccc3c(c2)C(=O)N([C@H](C)CO)C[C@H](C)[C@H](CN(C)Cc2ccncc2)OCCCC[C@@H](C)O3)cc1,·,-1,·,·
O=[N+]([O-])c1ccc(Sc2cc[n+]([O-])c3ccccc23)c([N+](=O)[O-])c1,80*,-2,0,-24
Cc1nn(-c2cc(N3CCCCCC3)ccc2[N+](=O)[O-])c(=O)c2ccccc12,109*,0,0,29
C[C@H]1CN([C@@H](C)CO)C(=O)c2cc(-c3ccc(F)cc3)cnc2O[C@@H]1CN(C)CC1CCCCC1,-38,90*,·,·
Cc1ccc(-c2nn(CC(=O)NCC3CCCO3)c(=O)c3ccccc23)cc1 (centres undefined),-7,0,0,-12
CNC[C@H]1Oc2ccc(NC(=O)Cc3cn(C)c4ccccc34)cc2CC(=O)N([C@@H](C)CO)C[C@H]1C,36,83*!,0,-4
C[C@@H]1CN([C@@H](C)CO)C(=O)c2cc(C#CC3CCCC3)cnc2O[C@H]1CN(C)C(=O)Nc1ccccc1,?,2,·,·
SMILES,C2C12 statin,Cneo AK release,Efflux pump inh,Mot1-301 SUMO
CC1(C)C(=O)Nc2ccccc2N1C(=O)COC(=O)C12CC3CC(CC(O)(C3)C1)C2,89*,0,0,11
Cc1cccc(NC(=O)c2cc(S(=O)(=O)NCc3ccco3)ccc2F)c1C,79*,0,0,31
Cc1ccc(C)c(OCCCN2CCCC2)c1,-24,-1,0,11
Cc1ccc2[nH]c(=O)c(NC(N)=S)nc2c1,101*,-2,-1,-12
CCOc1ccc2[nH]c(=O)c(CN(Cc3ccco3)Cc3nnnn3Cc3ccccc3)cc2c1,-44,1,0,132
c1ccc(CCSc2ncnc3nc[nH]c23)cc1,4,0,0,7
O=C(CNC(=O)c1ccc(Br)o1)OCc1ccc(Br)cc1,10,0,0,63
C[C@H](CO)N1C[C@H](C)[C@H](CN(C)C(=O)Nc2ccc3c(c2)OCO3)Oc2ccc(NC(=O)Nc3ccc(F)cc3)cc2CC1=O,-5,-1,·,·
Cc1ccc(SCC(=O)O/N=C(\N)c2ccncc2)cc1,·,-2,0,85
O=[N+]([O-])c1ccc(NCCCN2CCOCC2)c([N+](=O)[O-])c1,·,·,0,600*
Nc1ccc2oc(-c3cccc4ccccc34)nc2c1,89*,-2,0,17
O=C(CN(c1ccc(F)cc1)S(=O)(=O)c1ccccc1)NCc1ccco1,103*,1,0,8
CCn1c(SCC(=O)N2CCCC2)nnc1-c1ccc(N)cc1,124*,1,0,-13
CC1(C)NC(=O)N(CC(=O)NNC(=O)c2ccccc2F)C1=O,-7,0,0,-1
CCC(=O)N(C)C[C@@H]1Oc2cc(C#CC(C)(C)O)ccc2S(=O)(=O)N([C@H](C)CO)C[C@H]1C,-9,103*,·,·
COc1ccc(C2CC(=O)Oc3c(C(CCN4CCCC(C)C4)c4ccc(N(C)C)cc4)c(OC)cc(OC)c32)cc1 (centres undefined),3,1,0,17
COc1ccc(CN(C)C[C@H]2Oc3ccc(NS(=O)(=O)c4ccc(F)cc4)cc3CC(=O)N([C@@H](C)CO)C[C@@H]2C)cc1,67*,-2,·,·
CCC(CC)c1nnc(NC(=O)c2cc(C(=O)OC)cc([N+](=O)[O-])c2)s1,·,·,1,400*
CSc1ccc(CN2CCC(N3CC(C)OC(C)C3)CC2)cc1 (centres undefined),-1,3,0,285*
CNC[C@@H]1OCCCC[C@@H](C)Oc2ccc(NC(=O)Nc3ccc4c(c3)OCO4)cc2C(=O)N([C@H](C)CO)C[C@@H]1C,0,89*,·,·
Cc1ccc(CN2CCNC(=O)C2CC(=O)NC2CCCCCC2)cc1 (centres undefined),-6,2,0,0
CCN(CC)CCCNC(=O)CCC(=O)Nc1ccc2nc(N3CCCCC3)cc(C)c2c1,-8,·,0,889*
Cn1c(CNC(=O)c2ccccc2F)nnc1SCC(=O)N1CCN(c2ccccc2)CC1,·,·,0,18
S=C(NCCc1ccc(Cl)cc1)NCc1ccccc1,-10,114*,0,25
CC(=O)Nc1ccc(S(=O)(=O)NC2CCSc3ccccc32)cc1 (centres undefined),0,0,0,0
O=C(NCc1ccccn1)c1ccc(Cl)c(S(=O)(=O)N2CCCCCC2)c1,·,5,0,-22
COc1ccc(-c2oc3c(OC)c(OC)c(OC)c(O)c3c(=O)c2OC)cc1OC,-26,1,0,+
CO[C@@H]1CN(C)C(=O)c2cc(NC(=O)Nc3cc(F)ccc3F)ccc2OC[C@@H](C)N(C(=O)c2cnccn2)C[C@H]1C,-2,-2,·,·
CCOC(=O)CSc1nnc(CSc2nc3sc4c(c3c(=O)[nH]2)CCC4)n1-c1ccccc1,3,-1,0,-15
